Results published in the RNAGym collection of RNA variant scans (doi:10.1038/s41586-018-0170-7).

B1: tRNA (parent)
chain: GUUCCGUUGGCGUAAUGGUAACGCGUCUCCCUCCUAAGGAGAAGACUGCGGGUUCGAGUCCCGUACGGAACG

Variants of: B1
Assay: yeast fitness, log relative to wild type (ln ratio); higher = fitter; tRNA-Arg(CCU), competitive growth, 37 C, 1 M NaCl
How it was run: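 For each genotype, fitness is defined as the natural log of its generation number over the wild type's. The tRNA-Arg(CCU) variant library was on a HIS3 centromeric plasmid in BY4742 with the chromosomal gene removed, and pools were first grown 4 generations in SC-HIS at 30 °C and then ~6.5 generations (~26.5 h) in SC-HIS 1M NaCl at 37 °C. Generations were calculated from OD-scaled log2 output/input frequency, weighted by inverse variance across replicates, using counts from 125 bp paired-end Illumina sequencing.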

| Variant | yeast fitness (ln) |
| --- | --- |
| U2G G6A C27U C66U A70G C71U | -0.203 |
| G1A U2C C46U A69G C71U | -0.134 |
| G6A A43C C46U | -0.143 |
| C27U C46U C66U A69G A70U C71U | -0.485 |
| G1A C27U A70U C71U | -0.34 |
| U2G G6U C66A A69G C71U | -0.101 |
| G6A C27U C46U A69G A70G C71U | -0.219 |
| U2G C27U C46U | -0.0742 |
| G1A U2C G6A C46U C66U A69G A70U C71U | -0.339 |
| U2C A43C C66A | -0.0546 |
| G1A C46U C66U A70U | -0.201 |
| U2G C27U A43C C66U A69G C71U | -0.354 |
| U2G G6U A69G A70U | -0.151 |
| G1A G6A C46U C66U A69G A70G C71U | -0.0914 |
| G6U C27U C46U C66U A70U C71U | -0.336 |
| G6A C27U C66U A69G C71U | -0.594 |
| U2C G6A C27U A43C C66U A69G A70U C71U | -0.351 |
| C27U A43C C66U A70G | -0.227 |
| U2G G6A C27U A70G | -0.112 |
| G1A U2G G6A C46U C66U | -0.13 |
| G1A U2C C27U C46U C66U C71U | -0.124 |
| U2G C27U C66U A70U C71U | -0.281 |
| G1A G6A C27U C66U A70U C71U | -0.461 |
| G1A U2G G6U C27U C66U A70U C71U | -0.434 |

| Variant | yeast fitness (ln) |
| --- | --- |
| U2C G6U C27U C46U A69G A70G C71U | -0.244 |
| G1A G6A C27U A70U C71U | -0.23 |
| G1A C46U C66A | 0.0129 |
| G6A C46U C66A A69G A70G C71U | -0.185 |
| U2C C46U A69G | -0.0478 |
| U2G C66U A69G A70G C71U | -0.204 |
| U2C G6U C27U C46U C66U A70G C71U | -0.177 |
| A43C C66A A69G A70G | -0.154 |
| G1A U2C G6U C27U C46U A69G C71U | -0.166 |
| G1A A43C C66U A69G A70U C71U | -0.338 |
| G1A U2G A43C C46U C66U A69G A70U | -0.181 |
| G1A U2G C27U C46U C66U A69G A70U C71U | -0.429 |
| U2C G6U C46U C66U A70G | -0.0115 |
| U2G A43C C66U A70U C71U | -0.351 |
| G6U C27U A43C C46U A69G | -0.268 |
| G1A U2G G6U C27U A43C C46U C66A A69G A70U C71U | -0.431 |
| G1A G6A A43C A69G A70G | -0.301 |
| G1A C27U A43C C66U A69G A70G C71U | -0.371 |
| G1A U2G C27U A43C C46U C66A A70G C71U | -0.224 |
| G6U C27U C46U C66U A69G A70U C71U | -0.51 |
| G6U C27U A43C C46U C66A A70U | -0.382 |
| G6A C27U A43C C46U C71U | -0.176 |
| G1A U2G G6A C46U A69G C71U | -0.193 |
| G1A U2G C27U C66U A70G | -0.194 |

| Variant | yeast fitness (ln) |
| --- | --- |
| U2G G6A C27U A43C C46U C66U A69G | -0.415 |
| G1A G6A A43C C46U A69G A70U | -0.283 |
| G1A U2G G6A A43C C46U C71U | -0.23 |
| G1A U2C G6U C66U A69G A70G C71U | -0.221 |
| U2G G6A A43C C66U A69G A70G C71U | -0.304 |
| G1A U2C G6A C27U A43C C66U A70G C71U | -0.0683 |
| G1A U2C A43C C46U C66A A70G C71U | -0.0667 |
| U2G C46U C71U | -0.0759 |
| U2G G6U C27U C46U A69G C71U | -0.205 |
| G1A C27U C46U C66A A69G C71U | -0.168 |
| G1A U2C C27U C46U C66A A70U C71U | -0.15 |
| G6A C27U A43C C66A A70G C71U | -0.325 |
| G1A G6A C27U C46U C66A C71U | -0.11 |
| G6U C27U C46U C66A A70U C71U | -0.213 |
| G6U A43C C46U C66A A69G A70G C71U | -0.167 |
| G1A U2C G6U C66U A70G | -0.302 |
| G1A U2C G6U C66A A69G A70U | 0.0124 |
| U2C G6U C27U C46U A70G C71U | -0.359 |
| U2G G6A C27U A70U C71U | -0.144 |
| G1A U2G C27U A43C C46U C66A C71U | -0.254 |
| U2G C27U A43C C46U A70G C71U | -0.115 |
| U2C G6A A43C C46U C66U A70G C71U | -0.0112 |
| C27U C66U | -0.134 |
| C27U A43C C46U C66U C71U | -0.253 |

| Variant | yeast fitness (ln) |
| --- | --- |
| U2C G6U A43C C46U A69G A70U C71U | -0.393 |
| U2C G6A C27U A43C A70G | -0.153 |
| G1A G6A A43C C66U A70U C71U | -0.405 |
| G1A U2G G6A A43C A69G C71U | -0.506 |
| C46U C66U A69G | -0.104 |
| U2C G6A C46U C66U A69G A70U | -0.138 |
| U2G G6A A43C C46U C66A A70U | -0.0808 |
| G1A G6U C27U A43C A69G A70G | -0.536 |
| G1A U2C C27U C46U A69G A70G C71U | -0.0376 |
| G1A C46U C66U A70G C71U | -0.493 |
| G1A U2C G6U C46U C66U A69G A70G | -0.183 |
| U2C C27U A43C C46U C66A A70U | -0.0988 |
| G1A U2C G6A C46U A69G A70U C71U | -0.0787 |
| G1A U2C G6A C46U C71U | -0.108 |
| U2G A43C C66A A69G A70U | -0.231 |
| U2G G6A C27U C46U C66U A69G A70U | -0.0313 |
| G1A G6U C27U C46U A70U C71U | -0.278 |
| G6A A43C C46U C71U | -0.117 |
| U2G G6U A43C C66A A69G A70U | -0.185 |
| G6U C46U A69G A70G C71U | -0.253 |
| C27U C66U A69G A70G | -0.19 |
| G1A G6U C27U C66U A69G A70G C71U | -0.386 |
| G1A C27U A43C C46U | -0.131 |
| U2G | -0.0125 |

| Variant | yeast fitness (ln) |
| --- | --- |
| G1A U2C G6A C27U A70U | -0.0756 |
| G1A G6A C27U C46U C66A A70G C71U | -0.269 |
| G1A U2G A43C A70G C71U | -0.207 |
| G1A U2C A43C | -0.0267 |
| U2C G6A C27U A43C C66U A69G A70U | -0.33 |
| U2G G6U C27U A69G A70G | -0.246 |
| U2G G6U C27U A69G A70U | -0.227 |
| U2C G6A C27U A43C C66U A70U C71U | -0.309 |
| G1A C27U C66U A69G A70G | -0.211 |
| U2C G6A A43C C66U A69G A70U C71U | -0.366 |
| G1A A43C C46U C66U A70G C71U | -0.192 |
| G1A U2C C27U C66U A70U | -0.108 |
| G1A U2C G6U C27U A43C C46U A69G A70G | -0.297 |
| G6U A43C C46U A70G C71U | -0.256 |
| U2G C27U C46U C66U C71U | -0.214 |
| G6U C27U C66A C71U | -0.109 |
| G1A U2G G6U A69G A70G C71U | -0.427 |
| G1A A43C C66U A70G C71U | -0.235 |
| U2C C66U C71U | -0.0912 |
| G1A U2C C66U A70U | -0.0937 |
| G1A U2G G6A C27U A69G A70U C71U | -0.526 |
| G1A U2C C27U A43C C46U A69G C71U | -0.167 |
| U2G G6U C27U C46U C66A C71U | -0.147 |
| U2G A43C C46U C66A A69G A70U C71U | -0.443 |

| Variant | yeast fitness (ln) |
| --- | --- |
| G1A U2C C27U A43C C46U A70U | -0.072 |
| U2G G6U A43C C46U C66A A69G C71U | -0.462 |
| G1A U2C G6U C46U C66A A70U C71U | -0.0961 |
| U2G G6U A43C C46U C66A A70U | -0.00113 |
| U2G G6A C27U C66A A70U | -0.126 |
| U2C G6A C27U A70G | -0.167 |
| U2G G6U C27U A70G | -0.211 |
| G1A U2C C46U A69G A70U C71U | -0.257 |
| U2G G6A A43C C46U C66U A69G A70G C71U | -0.229 |
| U2C C27U C46U C66U C71U | -0.132 |
| G1A U2G C46U C66U A69G A70G | -0.172 |
| U2C C27U A43C C46U C66U A70U | -0.115 |
| G6A C27U A43C C66U A69G A70G C71U | -0.371 |
| G1A C27U C46U C66A A70G | -0.213 |
| G1A U2C G6A A43C C46U A69G A70G C71U | -0.119 |
| G6A C27U C71U | -0.204 |
| U2G C27U A43C C46U C66A A69G A70U | -0.175 |
| U2G G6U C66A A69G A70G | -0.25 |
| G1A U2G G6A A43C C46U C66U A69G A70G | -0.275 |
| G6A A43C C46U C66A A69G A70G C71U | -0.207 |
| U2G G6U A43C C46U C66U A69G A70G | -0.267 |
| G1A U2G G6A C27U C46U A70G C71U | -0.244 |
| U2G A43C C46U C71U | -0.0479 |
| U2C G6U C66A | -0.00733 |

| Variant | yeast fitness (ln) |
| --- | --- |
| G1A G6A A43C C46U C71U | -0.145 |
| G1A U2C C46U C66U C71U | -0.119 |
| U2C G6A C46U C66U A70G | -0.00418 |
| C66U | -0.017 |
| G1A C27U C46U C66A A70G C71U | -0.187 |
| G1A C66U | -0.0546 |
| G6U C27U C46U C66A A69G A70G | -0.243 |
| U2C C27U A43C C66A | -0.155 |
| G1A U2G G6A C27U C46U C66U A69G A70U | -0.219 |
| U2G G6U C27U C46U A69G A70U | -0.153 |
| U2G G6U C27U C46U C66U A70G | -0.176 |
| G1A U2C G6A C27U A70G C71U | -0.273 |
| U2G A43C | -0.0825 |
| U2C G6U C66A A69G A70G C71U | -0.00896 |
| G6U A43C C46U A70U C71U | -0.225 |
| U2C C27U A70U C71U | -0.104 |
| G1A U2C A43C C46U A69G A70G | -0.0565 |
| U2G G6U A43C C46U A70U C71U | -0.168 |
| G1A U2G C27U A43C C46U C66U A70U | -0.214 |
| G1A G6A A69G A70G | -0.104 |
| G1A G6U C27U A43C C46U C66U A69G A70U | -0.452 |
| G1A G6U C27U A43C C46U C66U A69G A70G | -0.353 |
| U2C G6A C27U C46U C66U A69G A70G C71U | -0.0479 |
